Screening results (PubChem)
TRPC6 activator: activates the mouse TRPC6 cation channel; HEK293-TRPC6 membrane potential dye fluorescence; stronger effect = higher value; B-score at 10 µM; actives 0.13% (n = 310,000); AID 2550;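 active = B-score of the integrated fluorescence ratio above library mean plus 3 SD, and starting fluorescence ratio within library mean plus 5 SD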;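 also: higher score means more depolarization so channel activation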
Target sequence (Q61143 whole entry, looked up): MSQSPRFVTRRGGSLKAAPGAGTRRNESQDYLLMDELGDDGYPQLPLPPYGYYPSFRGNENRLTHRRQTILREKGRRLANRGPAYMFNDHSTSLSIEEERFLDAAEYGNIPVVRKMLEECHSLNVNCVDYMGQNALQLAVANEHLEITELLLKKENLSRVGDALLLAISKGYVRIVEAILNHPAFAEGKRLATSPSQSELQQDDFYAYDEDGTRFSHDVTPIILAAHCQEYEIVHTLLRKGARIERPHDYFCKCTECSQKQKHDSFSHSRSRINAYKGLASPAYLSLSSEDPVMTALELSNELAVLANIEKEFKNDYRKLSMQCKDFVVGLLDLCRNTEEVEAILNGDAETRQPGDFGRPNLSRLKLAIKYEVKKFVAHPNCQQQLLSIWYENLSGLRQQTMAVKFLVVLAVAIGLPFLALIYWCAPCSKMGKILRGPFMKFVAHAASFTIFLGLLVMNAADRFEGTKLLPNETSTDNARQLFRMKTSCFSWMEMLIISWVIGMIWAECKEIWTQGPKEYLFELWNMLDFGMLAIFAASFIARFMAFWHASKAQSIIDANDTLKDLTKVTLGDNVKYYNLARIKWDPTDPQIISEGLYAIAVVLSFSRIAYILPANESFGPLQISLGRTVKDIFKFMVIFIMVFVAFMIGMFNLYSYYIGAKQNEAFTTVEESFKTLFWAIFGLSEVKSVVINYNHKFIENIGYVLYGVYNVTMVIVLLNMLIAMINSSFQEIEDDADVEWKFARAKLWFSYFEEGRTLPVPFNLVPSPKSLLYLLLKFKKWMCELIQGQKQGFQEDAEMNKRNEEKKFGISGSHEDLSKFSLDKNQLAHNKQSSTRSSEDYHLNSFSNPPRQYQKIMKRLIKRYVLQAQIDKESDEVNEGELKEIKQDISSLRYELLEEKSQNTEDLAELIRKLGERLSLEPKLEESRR
TRPC4 block: blocks the mouse TRPC4 cation channel | Q9QUQ5 | HEK293 TRPC4beta/mu-opioid, DAMGO-evoked Fluo4 calcium flux; stronger effect = lower value | B-score at 10 µM | actives 0.39% (n = 300,000);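 active = B-score over 3 SD under the library average, no early fluorescence shift, positive overall ratio signal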
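Assay system: HEK293 cells with stable TRPC4beta plus mu-opioid receptor expression. Dosing: single dose. Measured by: Fluo4 Ca2+ flux fluorescence. Also added: DAMGO in two steps, submaximal then maximal. Read-out: B score from integrated Fluo4 fluorescence ratio.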
TRPC4 act: TRPC4 (mouse) channel activation | HEK293 TRPC4beta/mu-opioid, Fluo4 calcium fluorescence; stronger effect = higher value | B-score at 10 µM | actives 0.49% (n = 310,000) | AID 2237;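 active = B-score above 5 SD of library B-scores, and initial fluorescence ratio not above library mean plus 5 SD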;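 also: positive B-score marks a calcium rise read as TRPC4 activation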
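Assay system: HEK293 stable line with TRPC4beta plus mu-opioid receptor. Times: dye 45 min RT, read 110 s. Measured by: kinetic Fluo4 calcium fluorescence. Measure: B score of integrated ratio. Controls: assay buffer as low control, maximal DAMGO as high control.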
TRPC4 potent: TRPC4 (mouse) allosteric potentiation. B-score at 10 µM. actives 0.42% (n = 310,000). Q9QUQ5. AID 2227. HEK293 TRPC4beta/mu-opioid, DAMGO EC20, Fluo-4 Ca2+ flux; stronger effect = higher value;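 active = B-score of calcium response area above 5 SD of library B-scores, with initial fluorescence ratio within 5 SD of library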;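 also: B-score of integrated fluorescence ratio over time as area under calcium response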
TRPC6 inh: blocks the mouse TRPC6 cation channel. HEK293-TRPC6, membrane potential dye, ACh-evoked depolarization; stronger effect = lower value. Q61143. B-score at 10 µM. actives 1.1% (n = 310,000);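 active = B-score under library mean minus 3 SD, initial fluorescence not abnormally high, positive integrated signal ratio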;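 also: B-score derived from integrated fluorescence ratio over the kinetic read; more negative B-score means stronger inhibition of depolarization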
TRPC4 sel inh 2: second selectivity test of TRPC6 inhibitors: effect on mouse TRPC4; shares compounds with TRPC6 inh; HEK293 TRPC4/MOR, membrane potential dye fluorescence; channel activated by saturating DAMGO dose; inhibition, % at 10 µM; actives 42% (n = 920);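 active = compounds whose fluorescence signal differed from control wells by over 3 SD, either direction, in both duplicate plates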
TRPC4 spec: mouse TRPC4 off-target activity of TRPC6 inhibitors; activity change, negative = inhibition, % at 10 µM; shares compounds with TRPC6 inh; HEK293 TRPC4/mu-opioid, membrane potential fluorescence; actives 61% (n = 920); AID 2777;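 active = rise or fall in signal beyond 3 SD of buffer-only wells in both replicate plates, either sign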;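 also: integrated kinetic ratio of fluorescence range over baseline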
HEK293 MPD ctr 2-1: parental HEK293 nonspecific activity of TRPC6 inhibitors, second screen | parental HEK293 membrane potential dye fluorescence; maximal acetylcholine challenge after compound addition | signal change vs control, % at 10 µM | actives 31% (n = 920) | shares compounds with TRPC6 inh | AID 2779;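 active = membrane potential signal moving either way by over 3 SD of the maximum-effect control, in both duplicate plates, meaning non-specific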
HEK293 MPD ctr-1: counter-screen for TRPC6 inhibitors: effect in parental HEK293 cells; shares compounds with TRPC6 inh; parental HEK293 membrane potential dye fluorescence; membrane potential signal change, % at 10 µM; actives 60% (n = 920); AID 2780;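 active = membrane potential signal shifting up or down by more than 3 SD of buffer-only wells, on both duplicate plates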
HEK293 MPD ctr-2: parental HEK293 nonspecific activity of TRPC6 modulators. shares compounds with TRPC6 inh. membrane potential signal change, % at 10 µM. AID 488924. membrane potential dye fluorescence. actives 51% (n = 2,400);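 active = membrane potential signal moves up or down beyond 5 SD from buffer-only wells, on both duplicate plates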
HEK293 MPD ctr 2-2: parental HEK293 nonspecific activity of TRPC6 modulators, second screen. membrane potential dye fluorescence; after compound, maximal acetylcholine stimulation. inhibition, % at 10 µM. AID 488926. shares compounds with TRPC6 inh. actives 14% (n = 2,400);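 active = membrane potential signal drops by more than 5 SD from the mean control signal, in both duplicate plates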;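 also: plate controls were acetylcholine ECmax control wells for no effect and buffer only wells for full effect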
TRPC4/MOR mod: mouse TRPC4 off-target activity of TRPC6 modulators; shares compounds with TRPC6 inh; HEK293 TRPC4/mu-opioid, membrane potential fluorescence; percent change from control (negative = decrease, positive = increase), % at 10 µM; actives 69% (n = 2,400); AID 488927;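 active = membrane potential signal moved up or down beyond 5 SD of buffer control wells, in both duplicate plates, actives on both sides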;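 also: plate controls were assay buffer wells for no effect and DAMGO maximal-effect wells for full effect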
TRPC4/MOR inh 2: second selectivity test of TRPC6 modulators against mouse TRPC4. HEK293 TRPC4/mu-opioid, membrane potential dye fluorescence; stimulated with maximal-effect DAMGO. actives 55% (n = 2,400). AID 488928. inhibition, % at 10 µM. shares compounds with TRPC6 inh;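 active = drop in membrane potential signal beyond 5 SD of the control wells in both duplicate plates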;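 also: TRPC4 counter screen for TRPC6 hits run under conditions tuned for TRPC6 not TRPC4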
TRPC6 block conf: mouse TRPC6 inhibitor confirmation | shares compounds with TRPC6 inh | HEK293-TRPC6, membrane potential dye, ACh-evoked depolarization | inhibition, % at 10 µM | actives 43% (n = 3,300);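 active = fluorescence ratio falls more than 5 SD below the full-stimulation control mean, in both duplicate runs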;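 also: integrated fluorescence ratio of peak minus minimum over baseline after agonist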
TRPC6 act confirm: mouse TRPC6 activator confirmation | HEK293-TRPC6 membrane potential dye fluorescence, FDSS | activation, % at 10 µM | AID 488961 | actives 11% (n = 2,800) | shares compounds with TRPC6 inh;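 active = ratio signal rise beyond 5 SD above unstimulated control wells' mean, seen in both duplicate runs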;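 also: plate controls were buffer EC0 wells for no effect and acetylcholine ECmax response for full effect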
* marks the source's active call; other numbers are inactive results; i = inactive; · = not tested or not shown. Only some compounds are listed: those with a hit (about 2.3% of all), similar ones and a draw of the others.

SMILES	TRPC6 activator	TRPC4 block	TRPC4 act	TRPC4 potent	TRPC6 inh	TRPC4 sel inh 2	TRPC4 spec	HEK293 MPD ctr 2-1	HEK293 MPD ctr-1	TRPC6 block conf	TRPC6 act confirm	others
C#CC[N+]1(C)[C@@H]2CC(OC(=O)C(CO)c3ccccc3)C[C@H]1C(O)C2 (stereo partly specified)	i	i	i	i	-9.9*	i	i	1.5%*	i	87%*	i
Clc1cccc(N2CCNCC2)c1Cl	i	i	i	i	-9*	72%*	-0.4%*	i	1.9%*	55%*	i
C[N+]12CCC(CC1)C(C(O)(c1cccc(Cl)c1)c1cccc(Cl)c1)C2 (stereo unspecified)	i	i	i	i	i	·	·	·	·	·	·
CN1[C@@H]2CC[C@H]1CC(OC(=O)C(CO)c1ccccc1)C2 (stereo partly specified)	i	i	i	i	-6.9*	i	i	-18%*	i	101%*	i
C[N+]1(C)C2CCC1CC(OC(=O)c1ccccc1)C2 (stereo unspecified)	i	i	i	i	i	·	·	·	·	·	·
O=[N+]([O-])NC1=NCN(Cc2ccco2)CN1Cc1ccco1	i	i	i	i	i	·	·	·	·	·	·
C[N+]1(C)C2CCC1CC(OC(=O)C(CO)c1ccccc1)C2 (stereo unspecified)	i	i	i	i	-8.5*	i	i	-32%*	i	102%*	i
Cc1ccc(-c2cc(-c3ccc(C)cc3)[n+](C)o2)cc1	i	i	i	i	i	·	·	·	·	·	·
C#CCN(C)[C@H](C)Cc1ccccc1	i	i	i	i	i	·	·	·	·	·	·
NCCNc1ccc([N+](=O)[O-])c2cccnc12	i	i	70*	10*	-5.2*	·	·	·	·	43%*	i	HEK293 MPD ctr-2=-232%*;HEK293 MPD ctr 2-2=i;TRPC4/MOR mod=-31%*;TRPC4/MOR inh 2=50%*
Cc1oc(-c2ccccc2Cl)nc1CN1C(=O)CN=C(c2ccccc2)c2ccccc21	i	i	i	i	i	·	·	·	·	·	·
CCOP(=O)(Cc1cc(C(C)=O)c(C)o1)OCC	i	i	i	i	i	·	·	·	·	·	·
CC(=O)O[C@@H]1/C=C/[C@](C)(O)C[C@@H](C)C/C=C/[C@H]2[C@@H]3O[C@]3(C)[C@@H](C)[C@H]3[C@H](Cc4ccccc4)NC(=O)[C@@]312	i	i	i	i	i	·	·	·	·	·	·
CC/C(=N\N1CCCCCC1)c1c(O)n(-c2ccccc2C)c(=O)[nH]c1=O	i	i	i	i	i	·	·	·	·	·	·
Cn1cccc1/C=C1/C(=O)NC(=S)N(Cc2ccc(F)cc2)C1=O	i	i	i	i	i	·	·	·	·	·	·
Cc1ccc(-c2cc(-c3ccccc3)cc(-c3ccccc3)[n+]2-c2ccccc2)cc1	i	i	i	33*	-9.6*	54%*	14%*	i	8.2%*	96%*	i
O=C1NC(=O)N(c2ccc(F)cc2)C(=O)/C1=C/c1ccsc1	i	i	i	i	-5.5*	·	·	·	·	i	·	HEK293 MPD ctr-2=i;HEK293 MPD ctr 2-2=i;TRPC4/MOR mod=i;TRPC4/MOR inh 2=i
CC(O)CNc1ccc([N+](=O)[O-])c2cccnc12 (stereo unspecified)	i	i	i	i	i	·	·	·	·	·	·
c1ccc2c(N3CCNCC3)cccc2c1	i	i	i	i	i	·	·	·	·	·	·
CC(Cc1ccccc1Sc1ccccc1O)N(C)C (stereo unspecified)	i	-7*	i	i	-9.4*	37%*	55%*	i	12%*	i	·
C[n+]1c(-c2ccccc2)cc(-c2ccc(Cl)cc2)cc1-c1ccccc1	i	i	i	i	i	·	·	·	·	·	·
CCOC(=O)C1CCN(C=C2C(=O)N(C)C(=S)N(C)C2=O)CC1	i	i	i	i	-9.7*	i	i	i	i	i	i
CCOC(C(=O)OCCCN(CC)CC)(c1ccccc1)c1ccccc1	i	i	i	i	i	·	·	·	·	·	·
C[N+]12CCC(CC1)C(OC(=O)C(O)(c1ccccc1)c1ccccc1)C2 (stereo unspecified)	i	i	i	i	-8.8*	i	i	8.0%*	i	81%*	i
O=[N+]([O-])c1ccc(N2CCCC2)cc1N/N=C1\CN2CCC1CC2	i	i	i	i	-5.2*	·	·	·	·	88%*	i	HEK293 MPD ctr-2=-248%*;HEK293 MPD ctr 2-2=74%*;TRPC4/MOR mod=-41%*;TRPC4/MOR inh 2=86%*
Cc1ccc(-c2cc(-c3ccc(C)cc3)[n+](-c3ccccc3)c(-c3ccc(C)cc3)c2)cc1	i	i	82*	i	-8.7*	41%*	3.5%*	i	6.0%*	101%*	i
COC(=O)C1=C(c2ccc(S(C)(=O)=O)cc2)C[C@@H]2CC[C@H]1N2C(=O)NCc1cccc2ccccc12	i	i	i	i	i	·	·	·	·	·	·
CNc1cc(N2CCN(C)CC2)ccc1[N+](=O)[O-]	i	i	i	i	i	·	·	·	·	·	·
